# Results published in PubChem BioAssay AID588696 (Southern Research Specialized Biocontainment Screening …, 2011).
# Active and inactive are the calls of the source.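 Rule for the calls: active = inhibition of 30% or more at any tested concentration; inactive = the rest.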
# Target: Aspartyl aminopeptidase (Homo sapiens) (UniProt Q9ULA0)
# Assay: human M18 aspartyl aminopeptidase inhibitors, dose response, counter-screen for PfM18AAP inhibitor project, biochemical, QFRET fluorogenic readout, recombinant enzyme (AID 588696)
# Conditions: recombinant hM18AAP, H-Glu-NHMec fluorogenic cleavage
# Method in brief: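 Material: recombinant human hM18AAP enzyme / Amount: 5 µg/mL enzyme / Also added: 0.1 mM H-Glu-NHMec substrate / Doses: twofold dilution series of compound, top dose 100 µM / Schedule: 90 min reaction, room temperature / Measured by: fluorescence at 370/460 nm / Controls: no-enzyme background wells as low-signal control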
row,SMILES,IC50 [µM]
1,COc1ccc2c(c1)C(=O)C(N)CC2 (centres undefined),99.8
2,O=C1c2ccc3c4c(ccc(c24)C(=O)N1O)CC3,89.2
3,O=S1(=O)c2ccccc2-c2cc(-c3nc(-c4ccc(O)c(O)c4)[nH]c3-c3ccccc3)ccc21,46.1
4,CCC(C)c1ccc(N)c(O)c1 (centres undefined),44.6

# Other lines, results leading:
row,IC50 [µM],SMILES
1,41.4,Oc1ccc(CCNC(c2ccccc2)c2ccccc2)cc1O
2,73,Cc1c(-c2ccccc2)[nH]c(-c2ccc(O)c(O)c2)[n+]1O
3,53.4,Oc1ccc(CCNc2cncc3ccccc23)cc1O
4,52.3,Cc1nc(NCCc2ccc(O)c(O)c2)c2c3c(sc2n1)CCC3
5,21.5,CCOc1cccc(-c2nc(-c3ccc(O)c(O)c3)cs2)c1
6,43.5,Nc1cc(C(=O)c2ccccc2)ccc1O
7,45.8,O=C1OCCN1CCc1nc(-c2ccc(O)c(O)c2)cs1
8,34,Oc1ccc(CCNc2ccc3ccccc3c2)cc1O
9,30.4,Oc1ccc(CCNc2cccc3ccccc23)cc1O
10,31.1,CN(CCc1ccc(O)c(O)c1)c1ccnc2ccccc12
11,27.9,Oc1ccc(-c2csc(Cc3cc4ccccc4[nH]3)n2)cc1O
12,33.1,CC(C)(C)C(=O)OCc1nc(-c2ccc(O)c(O)c2)cs1
13,26.6,Cc1ccc(-c2nc(-c3ccc(O)c(O)c3)cs2)cc1

# Same assay, conditions: recombinant hM18AAP, H-Glu-NHMec fluorogenic cleavage; at 50 µM (top of the series)
row,inhibition,SMILES
1,inactive,O=C(O)CCCNc1c2ccccc2nc2ccccc12
2,inactive,Oc1ccc(CCNc2c3c(nc4ccccc24)CCCC3)cc1O
3,inactive,O=C(O)CCCCNc1c2ccccc2nc2ccccc12
4,inactive,COc1ccc(CCNc2ccnc3ccccc23)cc1OC
5,inactive,O=c1ccc2cc(O)c(O)cc2o1

# Same assay, conditions: recombinant hM18AAP, H-Glu-NHMec fluorogenic cleavage; at 100 µM (top of the series)
row,SMILES,inhibition
1,COc1ccc(-c2csc(-c3ccccc3)n2)cc1OC,inactive
2,O=C(c1ccco1)N1CCN(Cc2cc(=O)c(O)c[nH]2)CC1,inactive
3,CCC(C)C(=O)Nc1ccccc1O (centres undefined),inactive
4,NCc1cc2c3c(c(=O)oc2c(O)c1O)CCC3,inactive
5,CCC(C)C(=O)Nc1ccccc1N (centres undefined),inactive
6,COc1ccc(-c2csc(-c3ccccc3OC)n2)cc1OC,inactive
7,COc1ccc(CNc2c3ccccc3nc3ccccc23)cc1OC,inactive
8,Cc1c(OCc2ccccc2)c(=O)ccn1CCNc1c2ccccc2nc2ccccc12,inactive
9,O=c1cc(CN2CCN(Cc3ccccc3)CC2)c2ccc(O)c(O)c2o1,inactive
10,COc1ccc(-c2nc(-c3ccccc3)c(-c3ccccc3)[nH]2)cc1OC,inactive
11,COc1ccc(CCN2CCN(C)CC2)cc1OC,inactive
12,COc1ccc(CCNC2CCN(C)CC2)cc1OC,inactive
13,COc1ccc(CC(=O)O)cc1OC,inactive
14,COc1ccc(CCNc2c3c(nc4ccccc24)CCCC3)cc1OC,inactive
15,NCCNc1c2ccccc2nc2ccccc12,inactive
16,Cc1c(O)c(=O)ccn1CCNc1c2ccccc2nc2ccccc12,inactive
17,O=C(c1ccco1)N1CCN(Cc2cc(=O)c(O)co2)CC1,inactive
18,COc1cccc(-c2nc(-c3ccc(OC)c(OC)c3)cs2)c1,inactive
19,COc1ccc(CCNC2CCN(Cc3ccccc3)CC2)cc1OC,inactive
20,O=c1cc(CO)oc(CN2CCCCC2)c1O,inactive

# Second part, the compound after the results:
row,inhibition,SMILES
1,inactive,Oc1ccc(CCCNc2c3ccccc3nc3ccccc23)cc1O
2,inactive,COc1cccc(CCNc2c3ccccc3nc3ccccc23)c1
3,inactive,Oc1ccc(CCNC2CCN(Cc3ccccc3)CC2)cc1O
4,inactive,CN(CCc1ccc(O)c(O)c1)c1ccncc1
5,inactive,COc1ccc(CCCNc2c3ccccc3nc3ccccc23)cc1OC
6,inactive,Oc1ccc(CCNc2c3ccccc3nc3ccccc23)cc1
7,inactive,COc1ccc(CCN2CCc3ccccc3C2)cc1OC
8,inactive,Oc1ccc(CCN2CCc3ccccc3C2)cc1O
9,inactive,COc1ccc(CCN(C)CCc2ccccc2)cc1OC
10,inactive,COc1ccc(CCNc2ccc3ccccc3c2)cc1OC
11,inactive,COc1ccc(CCN(C)c2ccnc3ccccc23)cc1OC
12,inactive,COc1ccc(CCNc2cccc3ccccc23)cc1OC
13,inactive,COc1ccc(CCN(C)c2ccncc2)cc1OC
14,inactive,COc1ccc(CCNc2c3ccccc3nc3ccccc23)cc1OC
15,inactive,COc1ccc(CCC(=O)O)cc1OC
16,inactive,COc1ccc(CCNc2cncc3ccccc23)cc1OC
17,inactive,COc1ccc(CCNc2ccncc2)cc1OC
